# SIRT5 block – sirtuin-5 (human) deacylase inhibition | Q9NXA8 | Purified SirT5, succinyl-peptide AMC, trypsin-coupled fluorescence | inhibition, % at 15 µM | 1.1% of 330,000 active; in the data active = inhibition above about 15%
# FGF22 binding – binders of recombinant human FGF22 by thermal shift. Q9HCT0. SYPRO orange fluorescence; percent of sucrose octasulfate shift, DMSO zero. activity (Tm shift, normalised), % at 9.99 µM. 1.5% of 340,000 active. AID 651658;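 active = mean Tm shift, scaled 0 neutral to 100 positive control, at about 1.3% or above, every replicate too, limit read from the data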
# PGC1a acetyl inh – PGC1a acetylation modulation, inhibitor mode; U2OS PGC1a acetylation, AlphaScreen anti-acetyl-lysine; with virally co-expressed GCN5 acetyltransferase; 0.17% of 350,000 active; inhibition, % at 15.6 µM; AID 651687;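 active = every replicate shows inhibition of at least 40%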;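 also: 0% = neutral control wells and 100% = positive control wells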
# ERAP1 inh – ERAP1 (human) enzyme inhibition; Q9NZ08; recombinant ERAP1, Leu-AMC fluorescence, 60 min; inhibition, % at 10.7 µM; 0.15% of 340,000 active; AID 652197;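 active = mean replicate inhibition of at least 30%, or all replicates individually reaching that 30% level; inactive = mean below 30% and not every replicate reaching it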;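 also: 0% = neutral control wells and 100% = L-leucinethiol positive control wells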
# Target sequence (Q9NZ08 whole entry, looked up): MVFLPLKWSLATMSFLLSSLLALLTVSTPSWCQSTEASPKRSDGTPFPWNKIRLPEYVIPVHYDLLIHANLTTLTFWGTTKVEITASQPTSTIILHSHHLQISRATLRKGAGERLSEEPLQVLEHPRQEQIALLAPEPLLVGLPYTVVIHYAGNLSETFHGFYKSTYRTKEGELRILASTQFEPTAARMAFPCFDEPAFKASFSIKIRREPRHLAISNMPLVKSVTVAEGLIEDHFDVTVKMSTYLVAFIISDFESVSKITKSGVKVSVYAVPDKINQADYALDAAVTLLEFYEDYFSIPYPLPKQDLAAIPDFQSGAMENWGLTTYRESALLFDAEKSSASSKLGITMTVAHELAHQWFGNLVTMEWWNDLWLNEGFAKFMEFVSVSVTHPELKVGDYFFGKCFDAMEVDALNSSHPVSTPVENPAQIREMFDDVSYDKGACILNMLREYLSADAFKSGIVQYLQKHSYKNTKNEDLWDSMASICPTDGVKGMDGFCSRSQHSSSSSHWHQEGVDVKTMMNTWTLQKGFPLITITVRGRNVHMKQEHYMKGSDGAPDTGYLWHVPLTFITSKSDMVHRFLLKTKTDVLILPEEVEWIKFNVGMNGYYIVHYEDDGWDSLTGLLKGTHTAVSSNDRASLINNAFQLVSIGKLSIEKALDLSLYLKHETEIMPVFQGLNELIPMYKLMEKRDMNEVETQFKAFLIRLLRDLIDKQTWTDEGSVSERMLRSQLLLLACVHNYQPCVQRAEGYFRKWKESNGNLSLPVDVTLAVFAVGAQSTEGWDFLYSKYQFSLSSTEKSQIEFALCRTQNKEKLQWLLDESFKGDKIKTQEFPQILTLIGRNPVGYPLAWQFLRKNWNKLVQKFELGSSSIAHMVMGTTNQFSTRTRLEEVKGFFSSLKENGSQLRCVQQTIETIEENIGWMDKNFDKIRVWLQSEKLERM
# FN deposition inh – fibronectin deposition inhibition. inhibition, % at 12.6 µM. AH1F fibroblasts, Alexa488-fibronectin deposition fluorescence, overnight. 0.086% of 350,000 active;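 active = mean inhibition across replicates of 30% or more, regardless of how many single replicates reach that level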;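 also: positive control wells lacked labelled fibronectin entirely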
#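 Schedule: 1 h cell adhesion before compound, then overnight fibronectin incubation; test system: AH1F fibroblast monolayer depositing Alexa488-labelled fibronectin into matrix; quantity: 10000 AH1F cells per well; probe or stimulus: fluorescent fibronectin at 24 nM final; signal: fluorescence, ex 485 nm, em 525 nm; evaluation: percent inhibition as loss of matrix-bound fibronectin fluorescence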
# Active calls of the source: *; nt = no result given. A selection: hits, their analogues and other compounds. The true share with any hit is near 2.2%.
SMILES,SIRT5 block,FGF22 binding,PGC1a acetyl inh,ERAP1 inh,FN deposition inh
O=C(NCCO)Nc1ccc(Cl)cc1,19.2*,-0.1,3.8,nt,2.6
C[C@H](CO)N1C[C@H](C)[C@H](CN(C)C(=O)NC2CCCCC2)Oc2ccc(NC(=O)CCCCCC(=O)Nc3ccccc3N)cc2CC1=O,nt,-0.2,4.3,0.0,-7.1
Cc1ccc(C(=O)Nc2nc(-c3ccccc3)c(-c3ccccc3)o2)cc1,nt,nt,nt,nt,0.9
O=C(N/N=C/c1cccs1)c1cccc(NC(=O)c2ccc(Cl)cc2)c1,-1.9,0.7,nt,-3.4,35.2*
C[C@@H]1CCCCO[C@@H](CN(C)Cc2ccc(C(F)(F)F)cc2)[C@@H](C)CN([C@@H](C)CO)C(=O)c2cc(NS(=O)(=O)c3cccs3)ccc2O1,18.6*,0.3,-4.5,1.2,nt
C#CC(=O)N(c1ccc(OC)c(OC)c1)C(C(=O)NC1CCCC1)c1cccs1 (stereo not given),0.7,0.1,102.7*,-0.5,nt
COc1ccc(Nc2ccnc3ccccc23)cc1,nt,nt,51.2*,nt,nt
O=C(C1CCCC1)N1[C@@H]2CNc3ccccc3[C@@H]2[C@@H]1CO,1.3,nt,-3.4,nt,nt
COc1ccc2c3c(n(C)c2c1)[C@H](CO)N(CC1CCCCC1)CC31CCN(C(C)=O)CC1,5.4,-0.1,nt,3.2,nt
COc1cccc(NC(=O)N[C@@H]2CC[C@@H](CC(=O)NCc3ccncn3)O[C@@H]2CO)c1,-5.1,-0.3,-0.2,0.0,9.8
C[C@@H]1CN([C@H](C)CO)C(=O)c2cc(NS(=O)(=O)c3ccccc3)ccc2O[C@@H](C)CCCCO[C@@H]1CN(C)Cc1ccc(C(F)(F)F)cc1,0.4,nt,14.4,-1.6,1.3
CC1C2CCC(C2)C1OC(=O)c1ccccc1C(=O)O (stereo not given),nt,43.9*,nt,-1.9,6.7
CCc1nc2ccccc2c(C(=O)OCC(=O)Nc2ccc(NC(C)=O)cc2)c1C,2.0,-0.1,12.7,-0.3,-5.8
COc1cccc(-c2ccc([C@@H]3[C@@H](CO)N4C(=O)CN(C(=O)C5CC5)C[C@H]34)cc2)c1,1.6,nt,7.7,-0.5,3.7
COc1ccc(N=C2S/C(=C\c3ccc(N4CCOCC4)o3)C(=O)N2CCc2c[nH]c3ccccc23)cc1,nt,nt,62.1*,nt,nt
O=c1cc(CSc2ccc(Cl)cc2)nc(-c2ccncc2)[nH]1,-1.6,43.3*,-3.1,6.6,nt
CNS(=O)(=O)c1cccc(C(=O)OCC(=O)Nc2ccc(N3CCCCC3)cc2)c1,-3.0,43.2*,1.4,1.2,-2.7
Cc1ccc(CNC(=O)C2CCCN(c3nc4ccsc4c(=O)s3)C2)cc1 (stereo not given),18.1*,0.2,0.6,3.7,-0.1
CCN1CCN(Cc2c(O)c(Cl)cc3c(C)cc(=O)oc23)CC1,nt,nt,-3.2,nt,9.8
C[C@@H]1CCCCO[C@@H](CN(C)CC2CCCCC2)[C@@H](C)CN([C@@H](C)CO)C(=O)c2cc(NC(=O)CCC(F)(F)F)ccc2O1,nt,0.0,-6.7,nt,nt
COc1ccc(N=Nc2c(N)nn(C)c2N)cc1,nt,43.9*,-0.7,9.4,-2.1
C[C@@H]1CCCCO[C@H](CN(C)Cc2ccc(C(F)(F)F)cc2)[C@@H](C)CN([C@@H](C)CO)C(=O)c2cc(NS(=O)(=O)c3ccccc3)ccc2O1,19.8*,nt,-1.8,-3.7,-12.7
O=c1c2ccccc2nc2n1CCC2,nt,nt,11.1,nt,1.6
C[C@@H]1CCCCO[C@@H](CN(C)C(=O)Cc2ccccc2)[C@H](C)CN([C@H](C)CO)C(=O)c2cc(NC(=O)C3CCCCC3)ccc2O1,nt,-0.3,-12.7,nt,nt
C[C@H](CO)N1C[C@H](C)[C@H](CN(C)C(=O)c2ccncc2)Oc2ncc(C3=CCCCC3)cc2C1=O,-1.9,0.1,-0.1,1.1,nt
SMILES,SIRT5 block,FGF22 binding,PGC1a acetyl inh,ERAP1 inh,FN deposition inh
CC(C)CC#Cc1ccc2c(c1)O[C@H](CN(C)S(=O)(=O)c1cccc(F)c1)[C@H](C)CN([C@@H](C)CO)S2(=O)=O,17.3*,0.0,-7.1,-1.6,nt
O=[N+]([O-])c1cccc(/C=N/Nc2nc(N3CCOCC3)nc(N3CCOCC3)n2)c1,0.0,44.3*,nt,3.8,4.1
Cc1ccc(S(=O)(=O)N(C)C[C@@H]2Oc3c(NC(=O)Nc4ccccc4)cccc3C(=O)N([C@H](C)CO)C[C@@H]2C)cc1,3.6,-0.2,-4.1,4.6,nt
CNC(=S)N1N=C(c2ccc(C)cc2)CC1c1ccc(N(C)C)cc1 (stereo not given),-1.5,43.6*,-3.7,3.7,-9.2
COc1ccc(S(=O)(=O)N(C)C[C@@H]2OCCCC[C@H](C)Oc3ccc(NS(=O)(=O)c4ccc(C)cc4)cc3C(=O)N([C@@H](C)CO)C[C@H]2C)cc1,3.6,-0.4,2.9,0.1,nt
CCc1c(C(=O)NC2CCCCC2)[nH]c(C)c1C(C)=O,nt,nt,93.4*,nt,4.9
CC(C)c1ccc(/C=N/NC(=O)c2cccc(S(=O)(=O)N3CCOCC3)c2)cc1,0.1,44.3*,-3.4,-5.3,4.2
Cc1ccccc1NC(=O)CCC(=O)N/N=C/c1ccc(F)cc1,-8.7,43.0*,5.3,-1.9,-5.0
C[C@@H]1CCCCO[C@H](CN(C)C(=O)C2CCCCC2)[C@H](C)CN([C@@H](C)CO)C(=O)c2cc(NC(=O)CCCN(C)C)ccc2O1,nt,-0.3,5.2,nt,nt
O=C(NCCc1ccccc1)c1cc(S(=O)(=O)N2CCOCC2)ccc1F,nt,nt,5.7,nt,5.6
CC(C)(C)C(=O)/C(=C/c1cccc([N+](=O)[O-])c1)n1cncn1,nt,nt,nt,nt,23.8
COc1ccc(NC(=O)c2ccc(Oc3ncccn3)cc2)cc1,-0.2,43.8*,-1.5,1.5,-3.1
Cc1cc(C(=O)CSc2nn3c(=O)c(C(C)(C)C)nnc3s2)c(C)n1C1CC1,0.2,1.7*,-7.2,3.8,-13.0
Cc1ccc(C(=O)NCC(=O)N2CCC3(CC2)NCCc2[nH]cnc23)cc1C,-0.9,-0.1,-13.6,0.4,-1.1
O=C1CNC[C@@H]2[C@H](c3ccc(C4=CCCC4)cc3)[C@H](CO)N12,5.6,nt,6.6,0.7,-0.5
CCN(Cc1ccc(OC)c(F)c1)C(=O)CCl,-2.1,-0.2,-7.6,2.5,6.8
O=C(OCC(=O)c1c[nH]c2ccccc12)c1cc(Br)ccc1O,2.6,43.3*,-4.6,2.1,7.2
O=C(N[C@H]1CC[C@H](CCNC(=O)c2cnccn2)O[C@H]1CO)c1ccc2c(c1)OCO2,-1.0,0.0,1.6,0.0,-10.9
C[C@@H]1CN([C@@H](C)CO)C(=O)c2cc(NS(=O)(=O)c3cccs3)ccc2O[C@@H](C)CCCCO[C@@H]1CN(C)Cc1ccc(C(F)(F)F)cc1,19.0*,0.3,-17.3,1.0,nt
C[C@H]1CN([C@@H](C)CO)S(=O)(=O)c2ccc(C#CC3CCCCC3)cc2O[C@H]1CN(C)C,4.8,-0.5,-38.0,-3.5,-4.9
O=C(NCCCc1ccccc1)C1CCC(=O)N(Cc2ccc(Cl)cc2)C1 (stereo not given),-2.9,0.0,-2.0,0.4,9.0
O=C1NCCN1Cc1ccc(Cl)cc1,0.4,43.7*,-10.7,-1.4,-7.6
CC(C)NC(=O)Nc1ccc2c(c1)C(=O)N([C@@H](C)CO)C[C@H](C)[C@H](CN(C)Cc1ccc3c(c1)OCO3)OCCCC[C@H](C)O2,nt,0.2,-7.0,nt,-10.1
CN(C)Cc1cn(CC[C@@H]2CC[C@@H](NS(=O)(=O)c3ccccc3)[C@H](CO)O2)nn1,-2.5,0.1,-15.3,0.6,nt
